These results are taken from ChEMBL document CHEMBL1142895, “Discovery of a new insecticide lead by optimizing a target-diverse scaffold: tetrazolinone derivatives” (2007).

The test system of experiment [1] is Triticum aestivum. Kind of experiment: Inhibition of stem growth of Triticum aestivum at 100 mg/L. It counts as functional. A digest of the protocol:
(§1)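 Seeds of each species were grown in Petri dishes with 10 seeds per dish, at 28 °C, 70–80% RH, 16:8 h light:dark photoperiod and 3000 lx light for 5 days. Root and stem lengths were measured for the 10 seeds and averaged. Each test and its controls were run in three replicates, and the data were given probit analysis.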

In experiment [2] the test system is Triticum aestivum. Kind of experiment: Inhibition of root growth of Triticum aestivum at 100 mg/L. It counts as functional. A digest of the protocol:
as §1

The test system of experiment [3] is Echinochloa crus-galli. Kind of experiment: Inhibition of stem growth of Echinochloa crus-galli at 100 mg/L. It counts as functional. A digest of the protocol:
as §1

Experiment [4] relates to Echinochloa crus-galli. Kind of experiment: Inhibition of root growth of Echinochloa crus-galli at 100 mg/L. It counts as functional. A digest of the protocol:
as §1

The test system of experiment [5] is Sorghum bicolor. Kind of experiment: Inhibition of stem growth of Sorghum bicolor at 100 mg/L. It counts as functional. The gist of the method: as §1
Experiment [6] concerns Sorghum bicolor. Put plainly: Inhibition of root growth of Sorghum bicolor at 100 mg/L. It counts as functional. A digest of the protocol: as §1
In experiment [7] the test system is Brassica rapa subsp. oleifera. Kind of experiment: Inhibition of stem growth of Brassica campestris at 100 mg/L. It counts as functional. A digest of the protocol: as §1
In experiment [8] the test system is Brassica rapa subsp. oleifera. Put plainly: Inhibition of root growth of Brassica campestris at 100 mg/L. It counts as functional. The gist of the method: as §1
The subject of experiment [9] is Radish. Put plainly: Inhibition of stem growth of Raphanus sativus at 100 mg/L. It counts as functional. The gist of the method: as §1
Experiment [10] has as its system Radish. Kind of experiment: Inhibition of root growth of Raphanus sativus at 100 mg/L. It counts as functional. The gist of the method:
as §1

Experiment [11] deals with Cucumis sativus. Kind of experiment: Inhibition of stem growth of Cucumis sativus at 100 mg/L. It counts as functional. The gist of the method:
as §1

Experiment [12] relates to Cucumis sativus. Kind of experiment: Inhibition of root growth of Cucumis sativus at 100 mg/L. It counts as functional. A digest of the protocol: as §1
A further experiment has as its system Aphis. Kind of experiment: Insecticidal activity against Aphis medicagini at 250 mg/L. It counts as functional. The gist of the method: (§2)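 Groups of 10 of each species were placed in glass Petri dishes and sprayed with test solution using a Potter sprayer. After air-drying, they were held under normal rearing conditions. Mortality at 72 h was taken from the number and size of live larvae relative to untreated controls.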

The test system of experiment [13] is Triticum aestivum. Kind of experiment: Herbicidal activity against Triticum aestivum at 450 g ai/ha in greenhouse in vivo test. It counts as functional, organism-based.
For experiment [14], the system named is Echinochloa crus-galli. Put plainly: Herbicidal activity against Echinochloa crus-galli at 450 g ai/ha in greenhouse in vivo test. It counts as functional, organism-based.
Experiment [15] deals with Sorghum bicolor. Put plainly: Herbicidal activity against Sorghum bicolor at 450 g ai/ha in greenhouse in vivo test. It counts as functional, organism-based.
Experiment [16] relates to Brassica rapa subsp. oleifera. Kind of experiment: Herbicidal activity against Brassica campestris at 450 g ai/ha in greenhouse in vivo test. It counts as functional, organism-based.
For experiment [17], the system named is Radish. Kind of experiment: Herbicidal activity against Raphanus sativus at 450 g ai/ha in greenhouse in vivo test. It counts as functional, organism-based.
Experiment [18] has as its system Cucumis sativus. Put plainly: Herbicidal activity against Cucumis sativus at 450 g ai/ha in greenhouse in vivo test. It counts as functional, organism-based.
In another experiment the test system is Tetranychus cinnabarinus. Put plainly: Insecticidal activity against Tetranychus cinnabarinus at 250 mg/L. It counts as functional. The gist of the method: as §2

Activity calls are given as the source filed them. No cut-off for these calls is given here.

On to `CO/C=C\C(C(=O)OC)c1ccccc1CSc1nnc(Cn2nnn(-c3ccc(Cl)cc3)c2=O)s1` (stereo not given), for which the inhibition at 100 µg/mL with Triticum aestivum [1] worked out at 40%; in the experiment on Triticum aestivum [2], 0%; in the experiment with Echinochloa crus-galli [3], 0%; in the experiment on Echinochloa crus-galli [4], 30%; with Sorghum bicolor [5], 0%; in the experiment with Sorghum bicolor [6], 60%. For the same molecule, the inhibition at 100 µg/mL turned out to be 30% in experiment [7]; 30% in experiment [8]; 30% with Radish [9]; 60% with Radish [10]; 30% with Cucumis sativus [11]; 30% in the experiment with Cucumis sativus [12]. In addition, the Activity in the experiment on Aphis is 2.9%; with Tetranychus cinnabarinus, 0%. For the same molecule, the result (in the experiment on Triticum aestivum [13]; in the experiment with Echinochloa crus-galli [14]; in the experiment with Sorghum bicolor [15]; in [16]; with Radish [17]; in the experiment on Cucumis sativus [18]) was inactive.
As to `CCOC(=O)CSc1nnc(Cn2nnn(-c3ccc(Cl)cc3)c2=O)o1`, the inhibition at 100 µg/mL in the experiment with Triticum aestivum [1], in the experiment on Triticum aestivum [2], in the experiment with Echinochloa crus-galli [3], with Echinochloa crus-galli [4], with Sorghum bicolor [5] and in the experiment with Sorghum bicolor [6] was 0% throughout. For the same molecule, the inhibition at 100 µg/mL was determined as 60% in experiment [7]; 50% in [8]; 0% with Radish [9]; 50% in the experiment with Radish [10]; 0% in the experiment with Cucumis sativus [11]; 0% in the experiment on Cucumis sativus [12]. Further, the Activity in the experiment with Aphis was found to be 0%; in the experiment with Tetranychus cinnabarinus, 2.9%. The outcome (in the experiment on Triticum aestivum [13]; in the experiment with Echinochloa crus-galli [14]; with Sorghum bicolor [15]; in experiment [16]; with Radish [17]; in the experiment on Cucumis sativus [18]) was inactive.
Consider `C=CCn1nnn(-c2ccc(Cl)cc2)c1=O`, for which the inhibition at 100 µg/mL in the experiment with Triticum aestivum [1] worked out at 80%; with Triticum aestivum [2], 80%; in the experiment on Echinochloa crus-galli [3], 50%; in the experiment with Echinochloa crus-galli [4] it was 0%; with Sorghum bicolor [5] it was 60%; in the experiment on Sorghum bicolor [6] it was 60%. The inhibition at 100 µg/mL turned out to be 50% in [7]; 50% in experiment [8]; 80% in the experiment on Radish [9]; 80% in the experiment with Radish [10]; 30% in the experiment with Cucumis sativus [11]; 40% in the experiment with Cucumis sativus [12]. Moreover, the Activity with Aphis came out at 3.3%; in the experiment on Tetranychus cinnabarinus, 4.3%. For the same molecule, the outcome (in the experiment with Triticum aestivum [13]; in the experiment on Echinochloa crus-galli [14]; in the experiment on Sorghum bicolor [15]; in experiment [16]; with Radish [17]; in the experiment with Cucumis sativus [18]) was inactive.
`CCOC(=O)C(C)n1nnn(-c2ccc(Cl)cc2)c1=O` (stereo not given): the inhibition at 100 µg/mL with Triticum aestivum [1] was 70%; with Triticum aestivum [2], 80%; in the experiment on Echinochloa crus-galli [3], 0%; in the experiment with Echinochloa crus-galli [4] it was 0%; with Sorghum bicolor [5], 40%; with Sorghum bicolor [6], 95%. In addition, the inhibition at 100 µg/mL worked out at 0% in [7]; 0% in experiment [8]; 50% with Radish [9]; 70% in the experiment with Radish [10]; 0% with Cucumis sativus [11]; 0% with Cucumis sativus [12]. In addition, the Activity is 0% in the experiment on Aphis and 97.1% with Tetranychus cinnabarinus. Further, the outcome (with Triticum aestivum [13]; in the experiment on Echinochloa crus-galli [14]; with Sorghum bicolor [15]; in [16]; in the experiment on Radish [17]; in the experiment on Cucumis sativus [18]) was inactive.
Consider `CCOC(=O)C(C)Sc1nnc(Cn2nnn(-c3ccc(Cl)cc3)c2=O)o1` (stereo not given), for which the inhibition at 100 µg/mL in the experiment on Triticum aestivum [1], with Triticum aestivum [2], with Echinochloa crus-galli [3], with Echinochloa crus-galli [4], in the experiment on Sorghum bicolor [5] and in the experiment on Sorghum bicolor [6] was 0% throughout. Besides, the inhibition at 100 µg/mL stood at 60% in experiment [7]; 80% in experiment [8]; 0% with Radish [9]; 0% in the experiment on Radish [10]; 0% in the experiment with Cucumis sativus [11]; 0% in the experiment with Cucumis sativus [12]. Further, the Activity came to 8.3% in the experiment on Aphis and 0% with Tetranychus cinnabarinus. Further, the result (with Triticum aestivum [13]; in the experiment on Echinochloa crus-galli [14]; with Sorghum bicolor [15]; in experiment [16]; in the experiment on Radish [17]; with Cucumis sativus [18]) was inactive.
With `Cc1cccc(Cn2nnn(-c3ccc(Cl)cc3)c2=O)c1`, the inhibition at 100 µg/mL in the experiment with Triticum aestivum [1], in the experiment with Triticum aestivum [2], in the experiment with Echinochloa crus-galli [3], with Echinochloa crus-galli [4], in the experiment with Sorghum bicolor [5] and in the experiment on Sorghum bicolor [6] was 0% throughout. Moreover, the inhibition at 100 µg/mL in [7] is 90%; in [8], 80%; in the experiment with Radish [9], 70%; in the experiment with Radish [10], 80%; with Cucumis sativus [11], 0%; in the experiment on Cucumis sativus [12], 0%. Besides, the Activity turned out to be 8.3% in the experiment on Aphis and 4.3% with Tetranychus cinnabarinus. Besides, the result (in the experiment on Triticum aestivum [13]; in the experiment on Echinochloa crus-galli [14]; in the experiment with Sorghum bicolor [15]; in experiment [16]; in the experiment on Radish [17]; with Cucumis sativus [18]) was inactive.
Take `CCOC(=O)CSc1nnc(Cn2nnn(-c3ccc(Cl)cc3)c2=O)s1`: the inhibition at 100 µg/mL was found to be 60% in the experiment on Triticum aestivum [1]; 50% in the experiment on Triticum aestivum [2]; 0% in the experiment on Echinochloa crus-galli [3]; 0% in the experiment on Echinochloa crus-galli [4]; 50% in the experiment with Sorghum bicolor [5]; 30% with Sorghum bicolor [6]. In addition, the inhibition at 100 µg/mL stood at 50% in [7]; 70% in experiment [8]; 60% in the experiment with Radish [9]; 70% with Radish [10]; 30% with Cucumis sativus [11]; 50% in the experiment on Cucumis sativus [12]. Besides, the Activity was 0% in the experiment with Aphis and 80% with Tetranychus cinnabarinus. Also, the result (with Triticum aestivum [13]; in the experiment on Echinochloa crus-galli [14]; in the experiment on Sorghum bicolor [15]; in [16]; in the experiment with Radish [17]; with Cucumis sativus [18]) was inactive.
Regarding `CCOC(=O)C(C)Sc1nnc(Cn2nnn(-c3ccc(Cl)cc3)c2=O)s1` (stereo not given), the inhibition at 100 µg/mL in the experiment with Triticum aestivum [1] was determined as 50%; with Triticum aestivum [2], 70%; in the experiment on Echinochloa crus-galli [3], 40%; with Echinochloa crus-galli [4], 50%; with Sorghum bicolor [5], 70%; in the experiment with Sorghum bicolor [6], 80%. The inhibition at 100 µg/mL in experiment [7] stood at 80%; in experiment [8], 85%; in the experiment with Radish [9] it was 50%; in the experiment with Radish [10], 80%; with Cucumis sativus [11], 60%; in the experiment on Cucumis sativus [12], 60%. Moreover, the Activity in the experiment with Aphis and in the experiment on Tetranychus cinnabarinus was 0% in each case. Moreover, the outcome (in the experiment on Triticum aestivum [13]; in the experiment with Echinochloa crus-galli [14]; with Sorghum bicolor [15]; in [16]; in the experiment with Radish [17]; in the experiment with Cucumis sativus [18]) was inactive.
As to `CCSc1nnc(Cn2nnn(-c3ccc(Cl)cc3)c2=O)s1`, the inhibition at 100 µg/mL with Triticum aestivum [1] was 40%; in the experiment on Triticum aestivum [2] it was 50%; with Echinochloa crus-galli [3] it was 70%; in the experiment on Echinochloa crus-galli [4] it was 60%; in the experiment with Sorghum bicolor [5], 60%; in the experiment on Sorghum bicolor [6] it was 70%. The inhibition at 100 µg/mL in experiment [7] was 60%; in [8], 60%; in the experiment with Radish [9], 40%; in the experiment on Radish [10], 50%; in the experiment on Cucumis sativus [11], 30%; with Cucumis sativus [12] it was 0%. In addition, the Activity came out at 82.5% with Aphis and 5.7% in the experiment with Tetranychus cinnabarinus. The result (in the experiment with Triticum aestivum [13]; with Echinochloa crus-galli [14]; with Sorghum bicolor [15]; in experiment [16]; in the experiment with Radish [17]; in the experiment on Cucumis sativus [18]) was inactive.
